Assay outcomes (PubChem BioAssay)
aDG glyco up: activators of alpha-DG glycosylation, primary screen, uHTS, Pro5-aDG cells, AlphaScreen. alpha-DG glycosylation AlphaScreen (IIH6); 0% Pro5, 100% B10-LARGE cell signal. activation, % at 10 µM. actives 0.22% (n = 360,000);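 active means activation of at least 8% versus controls, or a plate z-score of at least 8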;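 further: Pro5 are CHO cells carrying HIG-tagged alpha-DG that lacks glycosylation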
Xi reactivation: activators of inactive X chromosome reactivation, primary screen, imaging, XiGFP fibroblasts, GFP high-content imaging, set 2; XiGFP mouse fibroblasts, % GFP-positive cells imaging, 3 d; cells co-treated with 5-aza-dC sensitizer; scaled so ellipticine positive control = 100%; activation, % at 7.58 µM; actives 0.055% (n = 360,000);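 active means mean normalized replicate activation at least 10% and every replicate at or above 10%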;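 further: 0% = median of on-plate neutral control wells and 100% = ellipticine 6 µM median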
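System: XiGFP fibroblasts, SV40-immortalized. Medium: DMEM plus 5-aza-dC sensitizer. Doses: single point. Timing: 3 d treatment, 15 min room-temperature fixation. Control set: ellipticine 6 µM.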
TPT1 inhibitor: Candida albicans TPT1 enzyme inhibitors, primary screen, biochemical, fluorescence polarization; recombinant caTPT1, FP RNA substrate dephosphorylation; inhibition, % at 5 µM; actives 0.81% (n = 300,000);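 active means inhibition above the mean of all tested compounds plus 3 SD, set per screening campaign, cut at about 24% in these data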;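 further: plate controls were DMSO alone for no effect and ferristatin control at 100 nM for full effect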
CSN inh: inhibitors of CSN-mediated cullin deneddylation, primary screen, biochemical, fluorescence polarization, uHTS. COP9 signalosome complex subunit 5 (Homo sapiens), Q92905. Purified CSN, SCF-Nedd8-OG deneddylation. inhibition, % at 12.5 µM. actives 0.38% (n = 360,000). AID 651999, 2013;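 active means pattern-corrected inhibition above about 35%, with an unprinted fluorescence ratio check between 0.5 and 1.5, limit read from the data, passing the limit was not always enough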;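 further: 0% = enzyme with substrate and 100% = substrate without enzyme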
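Test system: Human Csn5 produced in HEK293T cells | Compound: 12.5 µM single point | Times: 90 min, room temperature | Signal: Fluorescence polarization readout | Read-out basis: % inhibition of substrate cleavage by Csn5 | Controls: no-enzyme wells high, enzyme-with-substrate wells low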
HNF4A DNA FP: change in binding of human HNF4A to DNA, primary screen, biochemical, fluorescence polarization, FITC-DNA | 1 h | activity change, % at 10 µM | actives 0.3% (n = 360,000); in the data active means activity change above about 30%, passing the limit was not always enough
Rpn11 block: Rpn11 (PSMD14) deubiquitinase inhibitors, primary screen, biochemical, fluorescence polarization, uHTS | 26S proteasome non-ATPase regulatory subunit 14 (Homo sapiens), O00487 | human 26S proteasome, Ub4-pepOG fluorescence polarization; 20S core pre-blocked with epoxomicin | inhibition, % at 20 µM | actives 0.59% (n = 360,000);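 active means inhibition at 20 µM, scaled to each plate's controls, above about 33%, limit read from the data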
TPT1 inh confirm: Candida albicans TPT1 inhibitors, confirmation, biochemical, fluorescence polarization, triplicate. shares compounds with TPT1 inhibitor. recombinant caTPT1, RNase T1 coupled. inhibition, % at 5 µM. actives 74% (n = 2,400);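 active means inhibition above the primary screen limit, the mean inhibition of all tested compounds plus 3 SD, cut at about 25% in these data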
RNase T1 counter: RNase T1 inhibitors, counter-screen for TPT1 inhibitor project, biochemical, fluorescence polarization | actives 83% (n = 2,400) | RNase T1 cleavage, 1536-well | inhibition, % at 5 µM | shares compounds with TPT1 inhibitor | AID 2153, 2009;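 active means inhibition above the solvent-only control well mean plus 3 SD, limit set per screening run, cut at about 23% in these data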;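 further: plate controls were DMSO wells with enzyme for no effect and wells without RNase T1 for full effect; inhibitors block cleavage so intact labeled substrate keeps polarization high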
Target sequence (P00651 whole entry, looked up): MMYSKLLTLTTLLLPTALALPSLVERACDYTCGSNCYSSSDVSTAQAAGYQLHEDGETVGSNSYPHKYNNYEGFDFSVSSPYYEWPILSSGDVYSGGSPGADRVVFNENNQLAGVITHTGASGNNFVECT
Rpn11 inh conf: Rpn11 (PSMD14) deubiquitinase inhibitors, confirmation, biochemical, fluorescence polarization, single concentration; shares compounds with Rpn11 block; purified human 26S proteasome, Ub4-pepOG fluorescence polarization; proteasome pretreated with epoxomicin; inhibition, % at 20 µM; actives 29% (n = 1,900); AID 602318, 2012
MMP-2 counter-1: MMP-2 enzyme inhibition, confirmation, counter-screen for RPN11 inhibitor project, biochemical, fluorescence, single concentration; shares compounds with Rpn11 block; recombinant MMP-2, FRET peptide cleavage fluorescence; inhibition, % at 20 µM; actives 4% (n = 1,900);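 further: human MMP-2 activated beforehand with APMA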
Target sequence (P08253 whole entry, looked up): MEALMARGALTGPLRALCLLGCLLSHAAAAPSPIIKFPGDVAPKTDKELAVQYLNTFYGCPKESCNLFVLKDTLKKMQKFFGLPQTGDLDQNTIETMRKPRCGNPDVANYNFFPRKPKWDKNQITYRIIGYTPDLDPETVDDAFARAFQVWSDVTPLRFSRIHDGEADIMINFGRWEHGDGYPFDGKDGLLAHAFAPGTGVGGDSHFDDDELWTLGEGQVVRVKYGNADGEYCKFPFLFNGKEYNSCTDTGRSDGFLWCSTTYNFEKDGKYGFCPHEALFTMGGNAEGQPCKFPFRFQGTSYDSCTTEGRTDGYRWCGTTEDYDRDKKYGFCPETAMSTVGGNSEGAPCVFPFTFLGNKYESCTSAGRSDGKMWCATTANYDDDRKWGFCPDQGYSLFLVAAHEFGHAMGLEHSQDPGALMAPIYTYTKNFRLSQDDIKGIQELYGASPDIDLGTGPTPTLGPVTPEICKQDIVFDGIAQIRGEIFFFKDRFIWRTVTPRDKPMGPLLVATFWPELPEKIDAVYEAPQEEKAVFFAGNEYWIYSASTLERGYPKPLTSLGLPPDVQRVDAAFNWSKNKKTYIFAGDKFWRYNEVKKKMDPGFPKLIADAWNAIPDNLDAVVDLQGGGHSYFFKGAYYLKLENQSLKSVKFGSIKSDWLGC
Thrombin inh: bovine thrombin protease inhibition, confirmation, counter-screen for Rpn11 inhibitor project, biochemical, fluorescence polarization, single concentration. shares compounds with Rpn11 block. bovine thrombin cleavage of Ub4-pepOG. inhibition, % at 20 µM. actives 13% (n = 1,900). AID 602333, 2012;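 active means mean inhibition at least 40% at 20 µM, or signal 3 deviations below plate average, so some actives read negative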;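 further: plate controls were thrombin with DMSO for no effect and buffer wells lacking thrombin for full effect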
CSN deneddyl val: Csn5 deneddylation inhibitors, confirmation, biochemical, fluorescence polarization, single concentration, SCF-Nedd8OG substrate; shares compounds with CSN inh; Csn5 deneddylation of SCF-Nedd8OG, 90 min; inhibition, % at 16.6 µM; actives 62% (n = 540); in the data active means inhibition above about 50%;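 further: 0% = DMSO with enzyme and 100% = no enzyme wells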
MMP-2 counter-2: MMP-2 protease inhibition counter-screen, confirmation, counter-screen for CSN deneddylation inhibitor project, biochemical, fluorescence, single concentration; shares compounds with CSN inh; recombinant MMP-2, FRET substrate fluorescence, 60 min; inhibition, % at 16.6 µM; actives 33% (n = 540); AID 720655, 2013;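 active means corrected plate-normalized z-score of 5 or more, or -5 or less, or inhibition of 15% or more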;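 further: plate controls were DMSO wells with enzyme for no effect and buffer wells lacking MMP-2 for full effect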
Thrombin cntr: counter-screen for CSN deneddylation inhibitors: bovine thrombin inhibition; shares compounds with CSN inh; bovine thrombin cleavage of Ub4-pepOG, fluorescence polarization; inhibition, % at 16.6 µM; actives 49% (n = 540);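 active means inhibition at or above a set limit, with a fluorescence interference ratio between 0.5 and a set maximum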
HNF4a DNA conf: change in HNF4A binding to DNA, retest, confirmation, biochemical, fluorescence polarization, FITC-DNA; shares compounds with HNF4A DNA FP; activity change, % at 12.5 µM; AID 1224897, 2016; actives 99% (n = 210); 1 h; call rule not given here
* hit, by the source's call; . = not tested or not shown. Hits are enriched below; roughly 1.3% of the tested compounds scored in any of these assays. Unless noted, no stated cut-off is given here; in the data, active means inhibition above about 40%; inactive means the rest.

SMILES | aDG glyco up | Xi reactivation | TPT1 inhibitor | CSN inh | HNF4A DNA FP | Rpn11 block | TPT1 inh confirm | RNase T1 counter | CSN deneddyl val | MMP-2 counter-2 | Thrombin cntr | others
CC(C)CC#Cc1ccc([C@H]2[C@@H](CO)N3C(=O)CN(C(=O)NC(C)C)C[C@@H]23)cc1 | . | 0.3 | . | . | . | . | . | . | . | . | .
COC1=CC(=Cc2c(N)n3nc(CC(=O)N4CCOCC4)sc3nc2=O)C=C(OC)C1=O | -0.2 | 0.0 | 50.0* | 88.2* | 62.4* | . | 131.9* | 130.7* | 94.4* | -20.5 | 82.6*
CNC[C@H]1Oc2cc(C#Cc3ccc(OC)cc3)ccc2S(=O)(=O)N([C@@H](C)CO)C[C@@H]1C | . | 0.8 | . | . | . | . | . | . | . | . | .
COc1cccc(/C=N/NC(=O)c2c(C)nc3ccc(Br)cn23)c1O | 2.1 | . | 31.1* | 44.9* | 4.3 | 16.0 | 43.0* | 46.4* | 5.8 | 1.9 | -18.4
Oc1ccc(/C=C/c2ccc3cccc(O)c3n2)cc1Br | 0.3 | 0.0 | 48.5* | 33.3 | 43.8* | . | 63.3* | 69.6* | . | . | . | HNF4a DNA conf=75.5*
N#C/C(=C/c1ccc(N2CCCCCC2)o1)c1ccc(Cl)cc1 | -0.4 | . | 157.7* | 78.3* | 109.8 | . | 187.2* | 171.7* | 188.1* | -34.4* | 58.5*
Cc1ccc2nc(/C(C#N)=C\c3ccc([N+](=O)[O-])o3)[nH]c2c1 | -0.5 | . | 54.9* | 51.6* | 103.3 | 47.9* | 46.8* | 58.9* | 30.4 | 18.3* | 43.7* | Rpn11 inh conf=11.7;MMP-2 counter-1=-18.2;Thrombin inh=19.3
CC1=CN2C(=N)/C(=C/c3ccc([N+](=O)[O-])o3)C(=O)N=C2S1 | -0.6 | 0.2 | 77.2* | 102.3* | 66.3* | . | 117.5* | 117.7* | 52.0* | 10.0 | 91.5*
COc1ccc(-c2nnc(C)c3nocc23)cc1 | 0.0 | 0.0 | 67.3* | 8.0 | 56.4* | 89.0* | 60.1* | 69.0* | . | . | . | Rpn11 inh conf=48.4*;MMP-2 counter-1=-5.4;Thrombin inh=40.0;HNF4a DNA conf=63.1*
N#C/C(=C/c1ccc(N2CCOCC2)o1)C(=O)Nc1ccccc1 | -0.1 | 0.9 | . | -61.4 | 210.5 | . | . | . | . | . | .
Cc1ccc(S(=O)(=O)N(C)C[C@@H]2OCCCC[C@@H](C)Oc3ccc(NC(=O)NC4CCCCC4)cc3C(=O)N([C@@H](C)CO)C[C@@H]2C)cc1 | . | 0.3 | . | . | . | . | . | . | . | . | .
COc1ccc2c3c([nH]c2c1)[C@H](CO)N(C(=O)c1ccc(F)cc1)CC31CCN(C)CC1 | . | 0.3 | . | . | . | . | . | . | . | . | .
C=CCNc1sc(C(=O)c2ccc(Br)s2)c(N)c1C#N | 0.0 | . | 27.9* | 29.7 | 54.9* | . | 37.8* | 48.6* | . | . | . | HNF4a DNA conf=50.8*
CN1CCN(C(=O)[C@@H]2[C@@H](CO)[C@@H]3Cn4c(ccc(-c5cccnc5)c4=O)[C@@H]3N2CC2CC2)CC1 | . | 0.1 | . | . | . | . | . | . | . | . | .
Cn1cccc1/C=C1\SC(=S)N(CC(=O)O)C1=O | 0.2 | 0.0 | 107.6* | 49.2* | 79.9* | . | 115.2* | 128.6* | . | . | . | HNF4a DNA conf=116.8*
CCOC(=O)N1CCN(C(=O)CCC(=O)c2ccc(OCC)cc2)CC1 | 0.0 | 0.2 | -0.5 | 3.3 | 0.4 | -2.9 | . | . | . | . | .
COc1cc2c(cc1NC(=O)CSc1nnc(Cc3cccs3)n1Cc1ccco1)oc1ccccc12 | 0.9 | . | 0.8 | -6.5 | -1.2 | 17.2 | . | . | . | . | .
CCN1/C(=C/c2ccc3cccc(C)c3[n+]2CC)Sc2ccccc21 | 1.9 | . | 60.4* | 54.1* | 107.1* | 75.4* | 65.6* | 75.6* | 22.8 | -13.0 | 20.2
COc1ccc(C#Cc2ccc3c(c2)O[C@H](CN(C)S(=O)(=O)c2ccccc2F)[C@@H](C)CN([C@@H](C)CO)S3(=O)=O)cc1 | . | -1.0 | . | . | . | . | . | . | . | . | .
COc1ccc(C(=O)/C=C/c2cn(CC(O)CN3CCOCC3)c3ccccc23)cc1 (stereo unspecified) | 0.5 | . | 51.5* | 22.2 | 42.0* | . | 44.8* | 57.0* | . | . | . | HNF4a DNA conf=75.4*
